In ChEMBL document CHEMBL1156123, “A facile synthesis and biological activity of novel tetrahydrobenzo[4',5']thieno[3',2':5,6]pyrido[4,3-d]pyrimidin-4(3H)-ones” (Bioorg Med Chem Lett, 2009):

What was measured:
Botrytis cinerea = assay: Antifungal activity against Botrytis cinerea at 50 mg/L relative to control; format: functional
Rhizoctonia solani = assay: Antifungal activity against Rhizoctonia solani at 50 mg/L relative to control; format: functional
[1] = tested on: Botryosphaeria berengeriana; assay: Antifungal activity against Botryosphaeria berengeriana at 50 mg/L relative to control; format: functional
Fusarium graminearum = assay: Antifungal activity against Gibberella zeae at 50 mg/L relative to control; format: functional
KB = assay: Cytotoxicity against human KB cells after 72 hrs MTT assay; format: functional, cell-based
How it was run: (§1)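 MTT read-out after 72 h exposure to compound. KB are drug-sensitive human oral carcinoma cells. KBv200 are the vincristine-induced multidrug-resistant derivative overexpressing ABCB1. Values are means of three independent experiments, each run in quadruplicate, with coefficients of variation below 10%.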

[2] = Cytotoxicity against multi-drug resistant human KBv200 cells after 72 hrs by MTT assay; format: functional, cell-based; details: KBv200, 72 h; how it was run: as §1
Bipolaris maydis = assay: Antifungal activity against Bipolaris maydis at 50 mg/L relative to control; format: functional

Compound	inhibition at 50 µg/mL (Botrytis cinerea) [%]	inhibition at 50 µg/mL (Rhizoctonia solani) [%]	inhibition at 50 µg/mL [1] [%]	inhibition at 50 µg/mL (Fusarium graminearum) [%]	IC50 (KB) [µM]	IC50 [2] [µM]	inhibition at 50 µg/mL (Bipolaris maydis) [%]
Cc1nc2sc3c(c2c2nc(Oc4cccc(F)c4)n(-c4ccccc4)c(=O)c12)CCCC3	98	84	78	58	> 100	> 100	90
Cc1ccc(Cl)c(Oc2nc3c(c(C)nc4sc5c(c43)CCCC5)c(=O)n2-c2ccccc2)c1	88	63	50	23	> 100	> 100	48
Cc1nc2sc3c(c2c2nc(Oc4ccc([N+](=O)[O-])cc4)n(-c4ccccc4)c(=O)c12)CCCC3	85	68	61	46	> 100	> 100	67
COc1cccc(Oc2nc3c(c(C)nc4sc5c(c43)CCCC5)c(=O)n2-c2ccccc2)c1	66	76	67	42	> 100	> 100	76
Cc1nc2sc3c(c2c2nc(Oc4ccc(F)cc4Cl)n(-c4ccccc4)c(=O)c12)CCCC3	88	79	67	54	> 100	> 100	67
Cc1cccc(Oc2nc3c(c(C)nc4sc5c(c43)CCCC5)c(=O)n2-c2ccccc2)c1	99	91	78	65	> 100	> 100	81
Cc1nc2sc3c(c2c2nc(Oc4ccc(Br)cc4)n(-c4ccccc4)c(=O)c12)CCCC3	83	68	83	65	68.9	> 100	81
CCCCNc1nc2c(c(C)nc3sc4c(c32)CCCC4)c(=O)n1-c1ccccc1	100	89	76	83	32	32.8	79
Cc1nc2sc3c(c2c2nc(Oc4ccc(F)cc4F)n(-c4ccccc4)c(=O)c12)CCCC3	78	63	50	38	> 100	> 100	71
Cc1nc2sc3c(c2c2nc(Oc4ccccc4)n(-c4ccccc4)c(=O)c12)CCCC3	85	65	56	15	54.2	61.9	76
Cc1ccc(Oc2nc3c(c(C)nc4sc5c(c43)CCCC5)c(=O)n2-c2ccccc2)cc1	80	61	56	31	48.3	67.3	76
Cc1nc2sc3c(c2c2nc(Oc4cc(F)cc(F)c4)n(-c4ccccc4)c(=O)c12)CCCC3	83	74	61	31	52.5	39.9	48
CC(C)(C)C(=O)C(Oc1ccc(Cl)cc1)n1cncn1 (configuration not stated) [TRIADIMEFON]	78	91		59			
CCCNc1nc2c(c(C)nc3sc4c(c32)CCCC4)c(=O)n1-c1ccccc1	57	24	29	20	17.4	25.4	47
O=c1[nH]cc(F)c(=O)[nH]1 [FLUOROURACIL]					12.5		
Cc1cc(Oc2nc3c(c(C)nc4sc5c(c43)CCCC5)c(=O)n2-c2ccccc2)ccc1Cl	73	22	39	31	84.3	72.2	52
